Results reported in ChEMBL document CHEMBL5143722, “Antimicrobial Peptides against Multidrug-Resistant Pseudomonas aeruginosa Biofilm from Cystic Fibrosis Patients” (J Med Chem, 2022).
The source made the active and inactive calls. No cut-off for these calls is given here.

Assays:
Pseudomonas aeruginosa [1] = assay: Induction of biofilm degradation of Pseudomonas aeruginosa PAO1 at 50 uM incubated for 1 hr by crystal violet staining analysis relative to control; format: functional
How it was run: (§1)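 Bacteria at 1 × 10^6 CFU/mL in BM2 grown static at 37 °C for 24 h to form biofilm. Wells rinsed of unattached cells, then exposed for 1 h to serial peptide dilutions (1.56–50 μM). Washed, stained with 0.1% crystal violet, A590 read. Biomass given as % of untreated biofilm; no-bacteria wells as blanks. At least three biological repeats.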

Pseudomonas aeruginosa [2] = assay: Induction of biofilm degradation of Pseudomonas aeruginosa clinical isolate 99 at 50 uM incubated for 1 hr by crystal violet staining analysis relative to control; format: functional; how it was run: as §1
Pseudomonas aeruginosa [3] = assay: Induction of biofilm degradation of Pseudomonas aeruginosa clinical isolate 238 at 50 uM incubated for 1 hr by crystal violet staining analysis relative to control; format: functional; how it was run: as §1
Pseudomonas aeruginosa [4] = assay: Induction of biofilm degradation of Pseudomonas aeruginosa clinical isolate 629 at 50 uM incubated for 1 hr by crystal violet staining analysis relative to control; format: functional; how it was run: as §1
Pseudomonas aeruginosa [5] = assay: Antibiofilm activity against Pseudomonas aeruginosa clinical isolate 24 in basal medium 2 at 12.5 to 100 uM incubated for 24 hrs by resazurin staining based microtiter plate method; format: functional, organism-based; conditions: dose 12.5-100 µM
Pseudomonas aeruginosa [6] = assay: Induction of biofilm degradation of Pseudomonas aeruginosa clinical isolate 172 at 50 uM incubated for 1 hr by crystal violet staining analysis relative to control; format: functional; how it was run: as §1
Pseudomonas aeruginosa [7] = assay: Antibiofilm activity against Pseudomonas aeruginosa PAO1 in basal medium 2 at 12.5 to 100 uM incubated for 24 hrs by resazurin staining based microtiter plate method; format: functional, organism-based; conditions: dose 12.5-100 µM
Pseudomonas aeruginosa [8] = assay: Induction of biofilm degradation of Pseudomonas aeruginosa clinical isolate 24 incubated for 1 hr by crystal violet staining analysis relative to control; format: functional; conditions: dose 50.0 µM; how it was run: as §1
Pseudomonas aeruginosa [9] = assay: Induction of biofilm degradation of Pseudomonas aeruginosa clinical isolate 59 at 50 uM incubated for 1 hr by crystal violet staining analysis relative to control; format: functional
How it was run: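 Inoculum of 1 × 10^6 CFU/mL was grown 24 h at 37 °C without agitation to form biofilm. Wells were rinsed of unattached bacteria and exposed for 1 h to serial peptide dilutions (1.56–50 μM). They were then washed, stained with 0.1% crystal violet, and read at 590 nm with no-bacteria blanks. Biomass is given as % of untreated biofilm.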

Pseudomonas aeruginosa [10] = assay: Inhibition of biofilm formation of Pseudomonas aeruginosa clinical isolate 82 derived from cystic fibrosis patient sputum at 0.09 to 3.12 uM by crystal violet based staining analysis; format: functional, organism-based; conditions: dose 0.09-3.12 µM
How it was run: (§2)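 CF patient sputum diluted 10-fold with BM2, bacteria added with serial peptide dilutions starting from the highest MIC per isolate. Inoculum suspension 1 × 10^6 CFU/mL. Incubated 24 h at 37 °C without agitation. Unattached cells washed away, then 0.1% crystal violet staining and A590. Biomass given as % of untreated, with no-bacteria blanks.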

Pseudomonas aeruginosa [11] = assay: Induction of biofilm degradation of Pseudomonas aeruginosa clinical isolate 59 at <12.5 uM incubated for 1 hr by crystal violet staining analysis; format: functional; how it was run: as §1
Pseudomonas aeruginosa [12] = assay: Antibiofilm activity against Pseudomonas aeruginosa clinical isolate 24 assessed as inhibition of biofilm formation at sub-inhibitory concentration incubated for 24 hrs by crystal violet staining based microtiter plate method; format: functional, organism-based
How it was run: (§3)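 Washed overnight cultures in BM2 medium at 1 × 10^6 CFU/mL with 2-fold serial peptide dilutions in a U-bottom 96-well plate. Incubated 24 h at 37 °C without agitation. Unattached cells washed off, then 0.1% crystal violet stain read at 590 nm. No-bacteria blanks. Biomass expressed as % of untreated biofilm. At least three biological repeats.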

Pseudomonas aeruginosa [13] = assay: Antibiofilm activity against Pseudomonas aeruginosa clinical isolate 25 assessed as inhibition of biofilm formation at sub-inhibitory concentration incubated for 24 hrs by crystal violet staining based microtiter plate method; format: functional, organism-based; how it was run: as §3
Pseudomonas aeruginosa [14] = assay: Induction of biofilm degradation of Pseudomonas aeruginosa clinical isolate 29 at 50 uM incubated for 1 hr by crystal violet staining analysis relative to control; format: functional; how it was run: as §1
Pseudomonas aeruginosa [15] = assay: Induction of biofilm degradation of Pseudomonas aeruginosa clinical isolate 25 at 50 uM incubated for 1 hr by crystal violet staining analysis relative to control; format: functional; how it was run: as §1
[16] = test system: Pseudomonas aeruginosa PAO1; assay: Induction of biofilm degradation of Pseudomonas aeruginosa PAO1 in cystic fibrosis patient sputum at 10 uM incubated for 48 hr by resazurin staining based confocal microscopy analysis
Pseudomonas aeruginosa [17] = assay: Induction of biofilm degradation of Pseudomonas aeruginosa clinical isolate 46 at 50 uM incubated for 1 hr by crystal violet staining analysis relative to control; format: functional; how it was run: as §1
Pseudomonas aeruginosa [18] = assay: Antibiofilm activity against Pseudomonas aeruginosa clinical isolate 82 in basal medium 2 at 12.5 to 100 uM incubated for 24 hrs by resazurin staining based microtiter plate method; format: functional, organism-based; conditions: dose 12.5-100 µM
Pseudomonas aeruginosa [19] = assay: Induction of biofilm degradation of Pseudomonas aeruginosa clinical isolate 53 at sub MIC concentration incubated for 1 hr by crystal violet staining analysis; format: functional; how it was run: as §1
Pseudomonas aeruginosa [20] = assay: Antibiofilm activity against Pseudomonas aeruginosa clinical isolate 72 assessed as inhibition of biofilm formation at sub-inhibitory concentration incubated for 24 hrs by crystal violet staining based microtiter plate method; format: functional, organism-based; how it was run: as §3
Pseudomonas aeruginosa [21] = assay: Antibiofilm activity against Pseudomonas aeruginosa clinical isolate 53 assessed as inhibition of biofilm formation at sub-inhibitory concentration incubated for 24 hrs by crystal violet staining based microtiter plate method; format: functional, organism-based; how it was run: as §3
Pseudomonas aeruginosa [22] = assay: Inhibition of biofilm formation of Pseudomonas aeruginosa clinical isolate 24 derived from cystic fibrosis patient sputum at 0.09 to 3.12 uM by crystal violet based staining analysis; format: functional, organism-based; conditions: dose 0.09-3.12 µM; how it was run: as §2
Pseudomonas aeruginosa [23] = assay: Induction of biofilm degradation of Pseudomonas aeruginosa clinical isolate 82 at 50 uM incubated for 1 hr by crystal violet staining analysis relative to control; format: functional; how it was run: as §1
Pseudomonas aeruginosa [24] = assay: Antibiofilm activity against Pseudomonas aeruginosa clinical isolate 99 assessed as inhibition of biofilm formation at sub-inhibitory concentration incubated for 24 hrs by crystal violet staining based microtiter plate method; format: functional, organism-based; how it was run: as §3
Pseudomonas aeruginosa [25] = assay: Induction of biofilm degradation of Pseudomonas aeruginosa clinical isolate 995 at 50 uM incubated for 1 hr by crystal violet staining analysis relative to control; format: functional; how it was run: as §1
Pseudomonas aeruginosa [26] = assay: Antibiofilm activity against Pseudomonas aeruginosa clinical isolate 71 assessed as inhibition of biofilm formation at sub-inhibitory concentration incubated for 24 hrs by crystal violet staining based microtiter plate method; format: functional, organism-based; how it was run: as §3
Pseudomonas aeruginosa [27] = assay: Induction of biofilm degradation of Pseudomonas aeruginosa clinical isolate 40 at 50 uM incubated for 1 hr by crystal violet staining analysis relative to control; format: functional; how it was run: as §1
Pseudomonas aeruginosa [28] = assay: Antibiofilm activity against Pseudomonas aeruginosa clinical isolate 46 in basal medium 2 at 12.5 to 100 uM incubated for 24 hrs by resazurin staining based microtiter plate method; format: functional, organism-based; conditions: dose 12.5-100 µM
Pseudomonas aeruginosa [29] = assay: Antibiofilm activity against Pseudomonas aeruginosa clinical isolate 629 assessed as inhibition of biofilm formation at sub-inhibitory concentration incubated for 24 hrs by crystal violet staining based microtiter plate method; format: functional, organism-based; how it was run: as §3
Pseudomonas aeruginosa [30] = assay: Induction of biofilm degradation of Pseudomonas aeruginosa clinical isolate 52 at 50 uM incubated for 1 hr by crystal violet staining analysis relative to control; format: functional; how it was run: as §1
Pseudomonas aeruginosa [31] = assay: Induction of biofilm degradation of Pseudomonas aeruginosa clinical isolate 53 at 50 uM incubated for 1 hr by crystal violet staining analysis relative to control; format: functional; how it was run: as §1
Pseudomonas aeruginosa [32] = assay: Antibiofilm activity against Pseudomonas aeruginosa clinical isolate 46 assessed as inhibition of biofilm formation at sub-inhibitory concentration incubated for 24 hrs by crystal violet staining based microtiter plate method; format: functional, organism-based; how it was run: as §3
Pseudomonas aeruginosa [33] = assay: Inhibition of biofilm formation of Pseudomonas aeruginosa clinical isolate 24 derived from cystic fibrosis patient sputum at 0.78 to 25 uM by crystal violet based staining analysis; format: functional, organism-based; conditions: dose 0.78-25 µM; how it was run: as §2
Pseudomonas aeruginosa [34] = assay: Induction of biofilm degradation of Pseudomonas aeruginosa clinical isolate 40 at sub MIC concentration incubated for 1 hr by crystal violet staining analysis; format: functional; how it was run: as §1
Pseudomonas aeruginosa [35] = assay: Inhibition of biofilm formation of Pseudomonas aeruginosa PAO1 in patient derived CF-sputum at 0.09 to 3.12 uM by crystal violet based staining analysis; format: functional, organism-based; conditions: dose 0.09-3.12 µM; how it was run: as §2
Pseudomonas aeruginosa [36] = assay: Induction of biofilm degradation of Pseudomonas aeruginosa clinical isolate 71 at 50 uM incubated for 1 hr by crystal violet staining analysis relative to control; format: functional; how it was run: as §1
Pseudomonas aeruginosa [37] = assay: Induction of biofilm degradation of Pseudomonas aeruginosa clinical isolate 24 at sub MIC concentration incubated for 1 hr by crystal violet staining analysis; format: functional; how it was run: as §1
Pseudomonas aeruginosa [38] = assay: Induction of biofilm degradation of Pseudomonas aeruginosa clinical isolate 251 at 50 uM incubated for 1 hr by crystal violet staining analysis; format: functional; how it was run: as §1
Pseudomonas aeruginosa [39] = assay: Induction of biofilm degradation of Pseudomonas aeruginosa clinical isolate 72 at 50 uM incubated for 1 hr by crystal violet staining analysis relative to control; format: functional; how it was run: as §1

`CC(C)C[C@H](NC(=O)[C@H](CC(C)C)NC(=O)[C@H](CC(C)C)NC(=O)[C@H](CC(C)C)NC(=O)[C@H](CCCCN)NC(=O)[C@H](CCCCN)NC(=O)[C@H](CCCCN)NC(=O)[C@H](CCCCN)NC(=O)[C@H](CCCCN)NC(=O)[C@H](CCCCN)NC(=O)[C@H](CC(C)C)NC(=O)[C@H](CC(C)C)NC(=O)[C@H](CC(C)C)NC(=O)[C@H](CC(C)C)NC(=O)[C@@H](N)CC(C)C)C(N)=O` was tested, and the Activity (Pseudomonas aeruginosa [1]) was 60%, the Activity (Pseudomonas aeruginosa [2]) was 60% and the Activity (Pseudomonas aeruginosa [3]) was 60%. For the same compound, the Activity (Pseudomonas aeruginosa [4]) was 60%, the Activity (Pseudomonas aeruginosa [5]) was “Active” and the Activity (Pseudomonas aeruginosa [6]) was 60%. The Activity (Pseudomonas aeruginosa [7]) was “Active”, the Activity (Pseudomonas aeruginosa [8]) was 60% and the Activity (Pseudomonas aeruginosa [9]) was 40%. The inhibition (Pseudomonas aeruginosa [10]) was “Active”, the Activity (Pseudomonas aeruginosa [11]) was “Active” and the inhibition (Pseudomonas aeruginosa [12]) was “Active”. For the same compound, the inhibition (Pseudomonas aeruginosa [13]) was “Active”, the Activity (Pseudomonas aeruginosa [14]) was 60% and the Activity (Pseudomonas aeruginosa [15]) was 60%. For the same compound, the Activity [16] was “Active”, the Activity (Pseudomonas aeruginosa [17]) was 60% and the Activity (Pseudomonas aeruginosa [18]) was “Active”. For the same compound, the Activity (Pseudomonas aeruginosa [19]) was “Active”, the inhibition (Pseudomonas aeruginosa [20]) was “Active” and the inhibition (Pseudomonas aeruginosa [21]) was “Active”. The inhibition (Pseudomonas aeruginosa [22]) was “Active”, the Activity (Pseudomonas aeruginosa [23]) was 60% and the inhibition (Pseudomonas aeruginosa [24]) was “Active”. For the same compound, the Activity (Pseudomonas aeruginosa [25]) was 60%, the inhibition (Pseudomonas aeruginosa [26]) was “Active” and the Activity (Pseudomonas aeruginosa [27]) was 60%. For the same compound, the Activity (Pseudomonas aeruginosa [28]) was “Active”, the inhibition (Pseudomonas aeruginosa [29]) was “Active” and the Activity (Pseudomonas aeruginosa [30]) was 60%. For the same compound, the Activity (Pseudomonas aeruginosa [31]) was 60%, the inhibition (Pseudomonas aeruginosa [32]) was “Active” and the inhibition (Pseudomonas aeruginosa [33]) was “Active”. For the same compound, the Activity (Pseudomonas aeruginosa [34]) was “Active”, the inhibition (Pseudomonas aeruginosa [35]) was “Active” and the Activity (Pseudomonas aeruginosa [36]) was 60%. For the same compound, the Activity (Pseudomonas aeruginosa [37]) was “Active”, the Activity (Pseudomonas aeruginosa [38]) was 60% and the Activity (Pseudomonas aeruginosa [39]) was 60%.
